Three compounds from ChEMBL document CHEMBL3856209, “Novel pyrazolopyridine derivatives as potential angiogenesis inhibitors: Synthesis, biological evaluation and transcriptome-based mechanistic analysis” (Eur J Med Chem, 2016) can be followed below.

In series [1] the test system is HUVEC. The series is described as follows: Antimigratory activity in HUVEC at 0.2 to 2 uM after 6 hrs in presence of 5% fetal bovine serum by transwell assay. Type of series: functional, cell-based. The following applies: Homo sapiens. A digest of the protocol: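 Serum-starved confluent HUVEC pre-treated overnight with compound or vehicle in 5% FBS medium. Then placed in the upper chamber of 8 µm-pore Transwells (6×10^4 cells/well) and allowed to migrate 6 h toward 5% FBS or starvation medium. Migrated cells fixed, H&E stained, and counted in five fields/well; expressed as % of control; replicates from two independent experiments.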

Series [2] deals with Lewis lung carcinoma. The series is described as follows: Antitumor activity against mouse LLC cells allografted in C57BL/6 mouse assessed as tumor growth inhibition at 0.2 mg/kg, ip administered thrice a week for 2 weeks starting 24 hrs before tumor implantation measured every other day of compound dosing by electronic caliper-based method. Type of series: functional, organism-based. A digest of the protocol:
(§1)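 Male 6–8 week C57BL/6 mice (groups of 5–6) inoculated sc in the right flank with 5×10^5 LLC cells. Compound (0.2 mg/kg) or DMSO vehicle given ip thrice weekly for 2 weeks, starting 24 h before implantation. Tumors measured by caliper every other day. At end-point, anti-CD31 IHC (1:100) of tumor sections, with immunoreactive cells counted in six high-power fields.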

The target of series [3] is Vascular endothelial growth factor receptor 2 (Homo sapiens) (UniProt P35968). The series is described as follows: Inhibition of VEGF-165-induced VEGFR2 autophosphorylation at Tyr1175 in serum-starved HUVEC at 2 uM preincubated for 2 hrs followed by VEGF-165 induction measured after 5 mins by Western blot analysis. Type of series: cell-based. An outline of the steps: (§2)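 Serum-starved HUVEC were given 2 µM compound or vehicle for 2 h, then VEGF-165 (50 ng/mL) or PBS for 5 min. Lysates with equal protein were run on SDS-PAGE and immunoblotted for phospho-VEGFR2 (Tyr951, 996, 1056, 1175), p-AKT Ser473, p-ERK1/2 and the total proteins. Detection was by ECL with densitometry. Phospho signals were normalized to total protein, n = 3.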
Vascular endothelial growth factor receptor 2 (Homo sapiens), sequence (P35968 whole entry): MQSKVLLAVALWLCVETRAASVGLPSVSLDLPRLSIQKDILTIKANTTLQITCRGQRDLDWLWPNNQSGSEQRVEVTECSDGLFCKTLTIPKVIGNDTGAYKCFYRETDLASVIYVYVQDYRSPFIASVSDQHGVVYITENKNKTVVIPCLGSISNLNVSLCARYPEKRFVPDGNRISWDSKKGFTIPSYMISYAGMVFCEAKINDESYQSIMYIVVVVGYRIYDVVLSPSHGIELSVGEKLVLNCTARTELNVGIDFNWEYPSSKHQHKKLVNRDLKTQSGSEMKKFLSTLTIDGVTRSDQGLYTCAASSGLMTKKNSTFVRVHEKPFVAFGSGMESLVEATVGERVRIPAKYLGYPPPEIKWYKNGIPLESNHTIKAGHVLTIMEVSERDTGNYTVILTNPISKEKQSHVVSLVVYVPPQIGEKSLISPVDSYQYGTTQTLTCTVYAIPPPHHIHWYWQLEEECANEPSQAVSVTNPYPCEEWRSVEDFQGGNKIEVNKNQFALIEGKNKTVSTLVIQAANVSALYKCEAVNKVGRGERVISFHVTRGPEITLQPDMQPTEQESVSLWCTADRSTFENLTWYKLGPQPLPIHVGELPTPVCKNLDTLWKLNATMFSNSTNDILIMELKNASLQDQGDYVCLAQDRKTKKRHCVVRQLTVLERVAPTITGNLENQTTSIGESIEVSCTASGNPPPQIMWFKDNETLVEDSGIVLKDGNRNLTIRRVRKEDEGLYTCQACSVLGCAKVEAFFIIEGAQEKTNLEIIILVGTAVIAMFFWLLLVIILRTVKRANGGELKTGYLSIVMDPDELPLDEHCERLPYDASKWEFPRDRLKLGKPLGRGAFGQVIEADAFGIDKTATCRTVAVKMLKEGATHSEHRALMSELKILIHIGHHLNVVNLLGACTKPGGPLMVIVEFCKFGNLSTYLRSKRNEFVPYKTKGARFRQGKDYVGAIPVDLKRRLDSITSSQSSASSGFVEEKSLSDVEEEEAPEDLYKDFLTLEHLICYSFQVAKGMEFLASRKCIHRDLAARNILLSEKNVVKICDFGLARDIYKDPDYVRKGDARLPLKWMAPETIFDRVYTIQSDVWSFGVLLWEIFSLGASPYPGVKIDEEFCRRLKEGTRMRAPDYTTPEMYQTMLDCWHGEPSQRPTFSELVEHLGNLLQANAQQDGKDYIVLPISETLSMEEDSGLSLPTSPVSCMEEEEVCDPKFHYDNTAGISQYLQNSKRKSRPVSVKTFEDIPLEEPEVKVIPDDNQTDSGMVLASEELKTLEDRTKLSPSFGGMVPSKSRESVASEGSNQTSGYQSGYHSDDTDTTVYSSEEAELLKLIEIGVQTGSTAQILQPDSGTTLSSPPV
(In western blotting, separated proteins are transferred to a membrane and probed.)

A further series deals with EA.hy 926. The series is described as follows: Antiproliferative activity against human EAhy926 cells assessed as decrease in cell viability at 0.2 to 2 uM after 24 to 48 hrs in presence of 2.5% fetal bovine serum by MTT assay. Type of series: functional, cell-based. An outline of the steps: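 EA.hy926 seeded at 4×10^3/well, adhered 24 h, and starved 4 h in 0.25% BSA medium. Then treated with compound or 0.1% v/v DMSO in medium with 2.5% FBS for 48 h. MTT 0.5 mg/mL for 4 h, A595 with 630 nm correction, cell number from a standard curve. Expressed as % of DMSO control; replicates from two independent experiments.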
For orientation: Tetrazolium dyes change colour on reduction, which living cells bring about.

The test system of series [4] is HUVEC. The series is described as follows: Effect on KIF20A gene expression in serum-starved HUVEC after 24 hrs by microarray analysis relative to control. Type of series: functional, Homo sapiens. A digest of the protocol:
(§3)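 Confluent, serum-starved HUVEC (pooled from 3–5 donors, passage ≤4) treated with 2 μM compound or vehicle with 2.5% FBS for 6 h or 24 h. Total RNA hybridized to Illumina Human-HT12 arrays. Data were background-corrected, vst-transformed and rsn-normalized. Hits called by moderated paired t-test versus DMSO-treated cells, p < 0.05 and log2 fold change >|0.5|.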

Series [5] concerns HUVEC. The series is described as follows: Effect on RNU1-3 gene expression in serum-starved HUVEC after 24 hrs by microarray analysis relative to control. Type of series: functional, Homo sapiens. A digest of the protocol:
(§4)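 Serum-starved confluent HUVEC (pooled from 3–5 donors, passage ≤4) were treated with 2 μM compound or vehicle in 2.5% FBS for 6 h or 24 h, and total RNA was isolated. Hybridization was on Illumina Human-HT12. Data were processed with bgAdjust, vst and rsn normalization. Changes versus DMSO were called by moderated paired t-test at p < 0.05 and |log2 fold change| > 0.5.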

Series [6] concerns HUVEC. The series is described as follows: Inhibition of VEGF-165-induced HUVEC chemotactic migration at 0.2 to 2 uM after 6 hrs by transwell assay. Type of series: functional, cell-based. The conditions noted are these: Homo sapiens. A digest of the protocol: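 Serum-starved HUVEC were pre-treated overnight with compound or vehicle in 5% FBS medium. Cells were then seeded at 6×10^4 per upper Transwell chamber (8 µm pores) and migrated for 6 h toward VEGF-165 (50 ng/mL) or starvation medium. Migrated cells were ethanol-fixed, stained with H&E and counted in five fields per well. Results are % of control from at least two independent experiments.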

The test system of series [7] is HUVEC. The series is described as follows: Effect on KIF20A gene expression in serum-starved HUVEC after 6 hrs by microarray analysis relative to control. Type of series: functional, Homo sapiens. An outline of the steps:
as §3

For series [8], the target named is Vascular endothelial growth factor receptor 2 (Homo sapiens) (UniProt P35968). The series is described as follows: Inhibition of VEGF-165-induced VEGFR2 autophosphorylation in serum-starved HUVEC assessed as decrease in ERK1/2 phosphorylation at 2 uM preincubated for 2 hrs followed by VEGF-165 induction measured after 5 mins by Western blot analysis. Type of series: cell-based. A digest of the protocol:
as §2

Series [9] deals with HUVEC. The series is described as follows: Inhibition of total protein tyrosine kinase activity in serum-starved HUVEC at 1 to 4 uM after 2 hrs. Type of series: cell-based. The following applies: Homo sapiens.
Series [10] has as its target Vascular endothelial growth factor receptor 2 (Homo sapiens) (UniProt P35968). The series is described as follows: Inhibition of VEGF-165-induced VEGFR2 autophosphorylation in serum-starved HUVEC assessed as decrease in AKT phosphorylation at 2 uM preincubated for 2 hrs followed by VEGF-165 induction measured after 5 mins by Western blot analysis. Type of series: cell-based. An outline of the steps: as §2

The nature of series [11]: Effect on total VEGFR2 levels in VEGF-165-induced serum-starved HUVEC at 2 uM preincubated for 2 hrs followed by VEGF-165 induction measured after 5 mins by Western blot analysis. Type of series: cell-based. The following applies: human. A digest of the protocol: as §2
Series [12] can be described thus: Antiproliferative activity against human EAhy926 cells assessed as decrease in cell viability after 24 to 48 hrs in presence of 2.5% fetal bovine serum by MTT assay. The conditions noted are these: EA.hy 926. Type of series: functional, cell-based. A digest of the protocol: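 EA.hy926 in DMEM with 2.5% FBS exposed 48 h to serial 1:2 compound dilutions spanning 0.125–50 μM. Viable cells measured by MTT (0.5 mg/mL, 4 h, A595/630 nm). IC50 (mean ± SEM) fitted by non-linear regression from eight or more points.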

Series [13] deals with HUVEC. The series is described as follows: Effect on RNU1-3 gene expression in serum-starved HUVEC after 6 hrs by microarray analysis relative to control. Type of series: functional, Homo sapiens. An outline of the steps:
as §4

Series [14] concerns HUVEC. The series is described as follows: Antiangiogenic activity in HUVEC assessed as inhibition of VEGF-165-induced tube formation at 0.2 to 2 uM after 24 hrs by matrigel assay. Type of series: functional, cell-based. The conditions noted are these: Homo sapiens. A digest of the protocol: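 HUVEC seeded at 2×10^4 cells/well on growth factor-reduced Matrigel after pre-starvation, then given compound or vehicle (up to 0.1% v/v DMSO), with or without VEGF-165, for 24 h. Fixed in ice-cold ethanol and stained with haematoxylin-eosin. Tube-like structures counted in at least 5 fields/well and expressed as % of vehicle control; replicates from two independent experiments.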

Series [15] deals with HUVEC. The series is described as follows: Effect on GNG12 gene expression in serum-starved HUVEC after 24 hrs by microarray analysis relative to control. Type of series: functional, Homo sapiens. An outline of the steps:
as §3

For series [16], the system named is Lewis lung carcinoma. The series is described as follows: Antiangiogenic activity in mouse LLC cells allografted in C57BL/6 mouse assessed as decrease of microvessel density in tumor at 0.2 mg/kg, ip administered thrice a week for 2 weeks starting 24 hrs before tumor implantation measured post last dose by IHC analysis. Type of series: functional, organism-based. A digest of the protocol: as §1

The source made the active and inactive calls. The rule behind the calls is not given here.

On to `COc1ccc(Cn2nc(-c3ccccc3)c3cc(Cl)nc(N4CCNCC4)c32)cc1`, for which the result in the series with HUVEC [1], with EA.hy 926 and with Lewis lung carcinoma [16] was Active. Besides, the TGI result with Lewis lung carcinoma [2] is “Active”. In addition, the inhibition result (in series [3]; with HUVEC [6]; in series [8]; with HUVEC [9]; in [10]; in the series with HUVEC [14]) was “Active” in each case. Also, the log2FC was -0.5549 in the series on HUVEC [4]; -0.1906 in the series on HUVEC [5]; -0.1005 in the series with HUVEC [7]; -0.5393 in the series with HUVEC [13]; 0.2465 with HUVEC [15]. For the same compound, the Activity entry in series [11] is reported as “Non-Toxic”. Moreover, the IC50 (in general, the concentration that inhibits the measured activity by half) in series [12] was 4.3 µM.
`COc1ccc(Cn2nc(-c3ccccc3)c3cc(Nc4ccc(N5CCN(C)CC5)cc4)nc(N4CCN(C)CC4)c32)cc1`: the outcome in the series with HUVEC [1], in the series on EA.hy 926 and with Lewis lung carcinoma [16] was Active. Besides, in the series on Lewis lung carcinoma [2], the TGI entry is “Active”. Moreover, the inhibition result (in [3]; in the series on HUVEC [6]; in series [8]; with HUVEC [9]; in series [10]; in the series with HUVEC [14]) was “Active” throughout. In addition, the log2FC is on record as -0.9386 in the series with HUVEC [4]; 0.1009 in the series with HUVEC [5]; -0.1216 in the series on HUVEC [7]; -0.5806 with HUVEC [13]; 0.1566 in the series on HUVEC [15]. The Activity entry in series [11] is on record as “Non-Toxic”. Besides, the IC50 in [12] stood at 7.2 µM.
Consider `COc1ccc(Cn2nc(-c3ccccc3)c3cc(Nc4ccc(N5CCN(C)CC5)cc4)nc(N4CCNCC4)c32)cc1`, for which the outcome in the series with HUVEC [1], in the series on EA.hy 926 and in the series with Lewis lung carcinoma [16] was Active. Also, the TGI result with Lewis lung carcinoma [2] is “Active”. The inhibition entry (in [3]; in the series on HUVEC [6]; in series [8]; in the series on HUVEC [9]; in [10]; in the series on HUVEC [14]) was “Active” in each case. For the same compound, the log2FC in the series with HUVEC [4] is listed as -0.5596; with HUVEC [5], 0.1133; with HUVEC [7], -0.0473; in the series with HUVEC [13] it was -0.5169; in the series on HUVEC [15], 0.1458. Besides, the Activity result in series [11] is listed as “Non-Toxic”. Further, the IC50 in [12] was 12 µM.
